Several values for one entry are separate records, joined by “and”; a condition that tells them apart may be missing. Identical values can stand only once. Like-named read-outs stand apart in the source and are kept apart here.
Key:
[1] = format: in vivo, human; settings: for Cmin (predose trough): geometric mean (CV% geometric mean); for AUC / AUC(0-t) / Cmax / Vd/F / half-life / Tmax: human, plasma, oral; for Tmax: median (minimum, maximum)
Population PK = format: in vivo, human; settings: for AUC: human, plasma, oral, Median week 16 apremilast exposure (AUCτ,ss) derived from the PPK model, all subjects
Method in brief: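 Pooled plasma levels came from healthy or patient subjects: single oral 20–50 mg or multiple 30/50 mg b.i.d. in phase 1, plus phase 2b/3 psoriasis studies, including Japanese sparse/intensive samples at weeks 8–24. After below-LOQ exclusion, 5704 samples remained. Base model: CL/F, first-order Ka, absorption lag, Vc/F, mixed residual error. Tested covariates included age, sex, race, bodyweight and smoking.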

[2] = tested on: subjects with moderate to severe psoriasis; experiment: Exposure-response; format: in vivo, human; settings: for Predicted probability of achieving sPGA response (0 or 1) at week 16: non-Japanese, placebo 5.0%; for Predicted probability of achieving PASI-75 response at week 16: placebo 6.1%; for Predicted probability of achieving PASI-50 response at week 16: placebo 20.0%; for sPGA Probability: at race-specific median AUCτ,ss; for Predicted probability of sPGA response (0 or 1): typical model-derived exposure, Japanese subjects, placebo 14.1%
[3] = tested on: subjects with moderate to severe psoriasis; settings: cited from earlier work
[4] = predominantly Caucasian healthy subjects, mean [SD]; cited from earlier work
CYP3A4 = settings: multiple p.o. doses of rifampicin (strong CYP3A4 induction); cited from earlier work
[5] = tested on: plasma IL-17A, IL-17F, and IL-22; settings: 30 mg b.i.d., PSOR-009 (ESTEEM 2) and PSOR-011 PD subsets; cited from earlier work
[6] = 10 mg b.i.d., median exposure 1065.4 ng·h/mL
[7] = 20 mg b.i.d., median exposure 2030.6 ng·h/mL
[8] = 30 mg b.i.d., median exposure 3169.2 ng·h/mL
[9] = PSOR-008/ESTEEM 1, 30 mg b.i.d.
[10] = PSOR-011, Japanese subjects, 30 mg b.i.d.

Cmin (predose trough) ([1]; Japanese subjects, 20 mg b.i.d., week 20, n = 21): 91 ng/mL and 90.8 (50.1) ng/mL
Cmin (predose trough) ([1]; Japanese subjects, 30 mg b.i.d., week 20, n = 20): 104 ng/mL and 104 (66.6) ng/mL
Increase of mean AUCτ and Cmax with increase in dose ([1]; Japanese subjects, dose from 20 to 30 mg b.i.d.): ~ 1.2 times
AUC ([1]; 20 mg): 1960 ng·h/mL
AUC(0-t) ([1]; 20 mg): 1600 ng·h/mL
Cmax ([1]; 20 mg): 304 ng/mL
Vd/F ([1]; 20 mg): 68 L
half-life ([1]; 20 mg): 4.31 h
Tmax ([1]; 20 mg, Japanese subjects, 20 mg b.i.d., week 20, n = 21): ~2 h
AUC ([1]; 30 mg): 2400 ng·h/mL
AUC(0-t) ([1]; 30 mg): 1970 ng·h/mL
Cmax ([1]; 30 mg): 374 ng/mL
Vd/F ([1]; 30 mg): 83.1 L
half-life ([1]; 30 mg): 4.06 h
Tmax ([1]; 30 mg, Japanese subjects, 30 mg b.i.d., week 20, n = 20): ~2 h
Clearance faster than in a typical 45-year-old (Population PK): 14%
Clearance slower than in a 45-year-old (Population PK; 80-year-old): 8%
Vc/F greater than in a typical 82-kg individual (Population PK; 102-kg individual): approximately 14%
CL/F, typical value (RSE %) (Population PK; final PPK model): 9.25 (3.4) L/h
Clearance faster in Japanese versus non-Japanese individuals (Population PK; final PPK model): approximately 17%
Ka, first-order rate of absorption, typical value (RSE %) (Population PK; final PPK model): 1.83 (11.7) h^−1
Lag time of absorption, typical value (RSE %) (Population PK; final PPK model): 0.290 (11.7) h
Reduction of CL/F in subjects with psoriasis compared with healthy subjects (Population PK; final PPK model): approximately 17%
Vc/F, typical value (RSE %) (Population PK; final PPK model): 115 (2.2) L
AUC (Population PK; 20 mg, 20 mg b.i.d.): 2030 ng·h/mL
AUC (Population PK; 30 mg, 30 mg b.i.d.): 3170 ng·h/mL
SMILES: CCOc1cc([C@@H](CS(C)(=O)=O)N2C(=O)c3cccc(NC(C)=O)c3C2=O)ccc1OC [apremilast]
Predicted probability of achieving sPGA response (0 or 1) at week 16 [2, 6]: 16.2%
Predicted probability of achieving PASI-75 response at week 16 [2, 6]: 19.0%
Predicted probability of achieving PASI-50 response at week 16 [2, 6]: 43.8%
sPGA Probability ([2]; 20 mg BID, Caucasian): 23.2%
sPGA Probability ([2]; 20 mg BID, Japanese): 32.9%
Predicted probability of achieving sPGA response (0 or 1) at week 16 [2, 7]: 22.7%
Predicted probability of achieving PASI-75 response at week 16 [2, 7]: 28.6%
Predicted probability of achieving PASI-50 response at week 16 [2, 7]: 55.3%
Predicted probability of sPGA response (0 or 1) ([2]; 20 mg b.i.d.): 33.8%
sPGA Probability ([2]; 30 mg BID, Caucasian): 27.5%
sPGA Probability ([2]; 30 mg BID, Japanese): 36.3%
Predicted probability of achieving sPGA response (0 or 1) at week 16 [2, 8]: 27.3%
Predicted probability of achieving PASI-75 response at week 16 [2, 8]: 36.5%
Predicted probability of achieving PASI-50 response at week 16 [2, 8]: 62.8%
Predicted probability of sPGA response (0 or 1) ([2]; 30 mg b.i.d.): 37.5%
Rate of PASI-75 response at week 16 ([3]; PSOR-005, 30 mg b.i.d.): 40.9%
Rate of sPGA response (0 or 1) at week 16 ([3]; PSOR-005, 30 mg b.i.d.): 33.0%
Treatment effect (difference in proportions between apremilast 30 mg b.i.d. and placebo), PASI-75 ([3]; PSOR-005): 35.2%
Treatment effect (difference in proportions between apremilast 30 mg b.i.d. and placebo), sPGA response ([3]; PSOR-005): 21.1%
Rate of PASI-75 response at week 16 [3, 9]: 33.1%
Rate of sPGA response (0 or 1) at week 16 [3, 9]: 21.7%
Treatment effect (difference in proportions between apremilast 30 mg b.i.d. and placebo), PASI-75 ([3]; PSOR-008/ESTEEM 1): 27.8%
Treatment effect (difference in proportions between apremilast 30 mg b.i.d. and placebo), sPGA response ([3]; PSOR-008/ESTEEM 1): 17.8%
Rate of PASI-75 response at week 16 [3, 10]: 28.2%
Rate of sPGA response (0 or 1) at week 16 [3, 10]: 29.6%
Treatment effect (difference in proportions between apremilast 30 mg b.i.d. and placebo), PASI-75 ([3]; PSOR-011): 21.1%
Treatment effect (difference in proportions between apremilast 30 mg b.i.d. and placebo), sPGA response ([3]; PSOR-011): 20.8%
AUC0-∞ [4]: 3270 [1081] ng·h/mL
Cmax [4]: 298 [81.4] ng/mL
Decrease in apremilast exposure (CYP3A4): ~72%
Increase in apremilast clearance (CYP3A4): 3.6 times
Effect on plasma IL-17A, IL-17F, and IL-22 [5]: significantly reduced
